Reference: ChEMBL document CHEMBL1156069, “Optimising metabolic stability in lipophilic chemical space: the identification of a metabolically stable pyrazolopyrimidine CRF-1 receptor antagonist” (Bioorg Med Chem Lett, 2009)

Tests used:
[1] = test system: Liver microsomes; test: Intrinsic clearance in rat liver microsomes assessed per mg of protein; type: ADME, Microsome
[2] = test system: Liver microsomes; test: Intrinsic clearance in human liver microsomes assessed per mg of protein; type: ADME, Microsome
[3] = molecular target: T1, Corticotropin-releasing factor receptor 1 (Homo sapiens, UniProt P34998); test: Antagonist activity at human recombinant CRF1 receptor expressed in CHO cells assessed as inhibition of CRF-induced cAMP production; type: functional, cell-based
T1 sequence (P34998 whole entry): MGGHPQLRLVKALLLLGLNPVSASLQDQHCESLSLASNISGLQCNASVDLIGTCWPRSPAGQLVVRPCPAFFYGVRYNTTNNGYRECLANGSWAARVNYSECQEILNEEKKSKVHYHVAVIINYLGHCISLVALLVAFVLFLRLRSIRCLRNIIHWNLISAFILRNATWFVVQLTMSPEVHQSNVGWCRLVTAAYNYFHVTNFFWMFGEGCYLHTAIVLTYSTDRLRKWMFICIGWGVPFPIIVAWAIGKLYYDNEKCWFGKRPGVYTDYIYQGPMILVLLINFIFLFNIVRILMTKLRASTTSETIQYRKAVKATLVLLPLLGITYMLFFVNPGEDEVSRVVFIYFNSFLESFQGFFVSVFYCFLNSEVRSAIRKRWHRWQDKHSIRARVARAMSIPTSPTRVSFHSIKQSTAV
In short: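 CHO cells stably expressing recombinant human CRF-1, grown in DMEM:F12 with 10% FBS, 1% Glutamax and Geneticin at 37 °C, 5% CO2 to 70% confluence. hCRF (10 nM final) added with compound to 10,000 cells/well in PBS with IBMX. cAMP read by enzyme-fragment complementation kit. 0.5-log serial dilutions, repeated tests, 4-parameter logistic IC50. Ki by Cheng–Prusoff from agonist EC50 measured the same day.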

[4] = Half life in rat at 0.1 mg/kg, iv and 5 mg/kg, po; type: ADME, organism-based; conditions: in vivo
[5] = Chemical stability at pH 1.2 assessed as compound remaining at 50 degC after 14 days; type: physicochemical; conditions: buffer, read-out: Stability
[6] = Bioavailability in rat at 0.1 mg/kg, iv and 5 mg/kg, po; type: ADME, organism-based; conditions: in vivo
[7] = Volume of distribution in rat at 0.1 mg/kg, iv and 5 mg/kg, po; type: ADME, organism-based; conditions: in vivo
[8] = Clearance in rat at 0.1 mg/kg, iv and 5 mg/kg, po; type: ADME, organism-based; conditions: in vivo
[9] = Chemical stability of the compound; type: physicochemical

SMILES | clearance [1] [µL/min/mg] | clearance [2] [µL/min/mg] | Ki [3] [nM] | half-life [4] [h] | remaining at 336 h [5] [%] | bioavailability [6] [%] | Vd [7] [L/kg] | clearance [8] [mL/min/kg] | Stability [9]
CCC(CC)Nc1nc(C)nc2c1c(C)nn2-c1ccc(OC)cc1C | 72 | 64 | 42 | – | – | – | – | – | –
CCC[C@H](CO)Nc1nc(C)nc2c1c(C)nn2-c1ccc(OC)cc1C | 41 | 23 | 76 | – | – | – | – | – | –
COc1ccc(-n2nc(C)c3c(NC(C4CC4)C4CC4)nc(C)nc32)c(C)c1 | 24 | < 12 | 35 | – | – | – | – | – | –
CCCN(CCO)c1nc(C)nc2c1c(C)nn2-c1ccc(OC)cc1C | 117 | 80 | 129 | – | – | – | – | – | –
CCCN(CC(=O)N(C)C)c1nc(C)nc2c1c(C)nn2-c1ccc(OC)cc1C | 22 | 18 | 1410 | – | – | – | – | – | –
CC[C@H](COC)Nc1nc(C)nc2c1c(C)nn2-c1ccc(OC)cc1C | 53 | 37 | 210 | – | – | – | – | – | –
CCCNCc1nc(Nc2nc(C)nc3c2c(C)nn3-c2ccc(OC)cc2C)no1 | 58 | 29 | 124 | – | – | – | – | – | –
CC[C@H](CO)Nc1nc(C)nc2c1c(C)nn2-c1ccc(OC)cc1C | 23 | < 7 | 1130 | – | – | – | – | – | –
CCCN(CCOC)c1nc(C)nc2c1c(C)nn2-c1ccc(C#N)cc1C | < 11 | 147 | 101 | – | – | – | – | – | –
CCCNCc1cncn1Nc1nc(C)nc2c1c(C)nn2-c1ccc(OC)cc1C | 85 | 196 | 2500 | – | – | – | – | – | –
CCN(CCOC)c1nc(C)nc2c1c(C)nn2-c1ccc(OC)cc1C | 104 | 117 | 117 | – | – | – | – | – | –
CCCN(CCOC)c1nc(C)nc2c1c(C)nn2-c1ccc(C(N)=O)cc1C | 22 | 17 | 275 | – | – | – | – | – | –
CCCNCc1nccn1Nc1nc(C)nc2c1c(C)nn2-c1ccc(OC)cc1C | 67 | 96 | 400 | – | – | – | – | – | –
CCCNCc1noc(Nc2nc(C)nc3c2c(C)nn3-c2ccc(OC)cc2C)n1 | 66 | 51 | 84 | – | – | – | – | – | –
CC[C@@H](CO)Nc1nc(C)nc2c1c(C)nn2-c1ccc(OC)cc1C | 27 | < 7 | 620 | – | – | – | – | – | –
CCCN(CCOC)c1nc(C)nc2c1c(C)nn2-c1ccc(OC)cc1C | 23 | 172 | 13 | – | – | – | – | – | –
CCCNCc1nnc(Nc2nc(C)nc3c2c(C)nn3-c2ccc(OC)cc2C)o1 | 40 | 34 | 996 | – | – | – | – | – | –
CCCN(CCOC)c1nc(C)nc2c1cnn2-c1ccc(OC)cc1C | 387 | 16 | 132 | – | – | – | – | – | –
CCCN(CCOC)c1nc(C)nc2c1c(C)nn2-c1ccc(OC)nc1C | 163 | 117 | 43 | – | – | – | – | – | –
CCCN(CCOC)c1nc(C)nc2c1c(C)nn2-c1ccc(OC)nc1OC | 159 | 218 | 17 | – | – | – | – | – | –
CCC[C@@H](CO)Nc1nc(C)nc2c1c(C)nn2-c1ccc(OC)cc1C | 36 | 10 | 574 | – | – | – | – | – | –
COc1ccc(-n2ncc3c(NC(C4CC4)C4CC4)nc(C)nc32)c(C)c1 | 25 | < 11 | 32 | 1.9 | 51 | 43 | 7 | 27 | Stable
CCCCN(CC)c1nc(C)nc2c1c(C)nn2-c1c(C)cc(C)cc1C | – | > 320 | 9 | – | – | – | – | – | –
CCCN(CCOC)c1nc(C)nc2c1c(C)nn2-c1ccc(C(N)=O)nc1C | 13 | 38 | 577 | – | – | – | – | – | –
CCC(CC)Nc1nc(C)nc2c1cnn2-c1ccc(OC)cc1C | 246 | 15 | 85 | – | – | – | – | – | –
CC[C@@H](COC)Nc1nc(C)nc2c1c(C)nn2-c1ccc(OC)cc1C | 105 | 52 | 135 | – | – | – | – | – | –
COCCN(CCOC)c1nc(C)nc2c1c(C)nn2-c1ccc(OC)cc1C | 47 | 66 | 193 | – | – | – | – | – | –
CCCN(CCOC)c1nc(C)nc2c1c(C)nn2-c1ccc(C#N)cc1C#N | 166 | 151 | 632 | – | – | – | – | – | –
CCCN(CCOC)c1nc(C)nc2c1c(C)nn2-c1ccc(OC)cc1OC | 90 | 86 | 74 | – | – | – | – | – | –
CCCN(CCOC)c1nc(C)nc2c1c(C)nn2-c1cnc(N(C)C)cc1C | 206 | 160 | 183 | – | – | – | – | – | –
